What was measured:
HL-60 [1] = assay: Antiproliferative activity against human HL60 assessed as reduction in cell growth at 100 uM by CellTiter-non radioactive cell proliferation assay; assay type: functional
THP-1 [2] = assay: Antiproliferative activity against human THP-1 assessed as reduction in cell growth at 20 uM by CellTiter-non radioactive cell proliferation assay; assay type: functional
THP-1 [3] = assay: Antiproliferative activity against human THP-1 assessed as reduction in cell growth at 1 uM by CellTiter-non radioactive cell proliferation assay; assay type: functional
HL-60 [4] = assay: Antiproliferative activity against human HL60 assessed as reduction in cell growth at 1 uM by CellTiter-non radioactive cell proliferation assay; assay type: functional
HL-60 [5] = assay: Antiproliferative activity against human HL60 assessed as reduction in cell growth at 20 uM by CellTiter-non radioactive cell proliferation assay; assay type: functional
THP-1 [6] = assay: Antiproliferative activity against human THP-1 assessed as reduction in cell growth at 100 uM by CellTiter-non radioactive cell proliferation assay; assay type: functional
[7] = biological target: T1, Protein deacetylase HDAC6 (Homo sapiens) (UniProt Q9UBN7); assay: Inhibition of recombinant human HDAC6 at 10 uM using Z-(Ac)Lys-AMC as substrate after 90 mins by fluorescence based micro plate assay
T1 sequence (whole entry): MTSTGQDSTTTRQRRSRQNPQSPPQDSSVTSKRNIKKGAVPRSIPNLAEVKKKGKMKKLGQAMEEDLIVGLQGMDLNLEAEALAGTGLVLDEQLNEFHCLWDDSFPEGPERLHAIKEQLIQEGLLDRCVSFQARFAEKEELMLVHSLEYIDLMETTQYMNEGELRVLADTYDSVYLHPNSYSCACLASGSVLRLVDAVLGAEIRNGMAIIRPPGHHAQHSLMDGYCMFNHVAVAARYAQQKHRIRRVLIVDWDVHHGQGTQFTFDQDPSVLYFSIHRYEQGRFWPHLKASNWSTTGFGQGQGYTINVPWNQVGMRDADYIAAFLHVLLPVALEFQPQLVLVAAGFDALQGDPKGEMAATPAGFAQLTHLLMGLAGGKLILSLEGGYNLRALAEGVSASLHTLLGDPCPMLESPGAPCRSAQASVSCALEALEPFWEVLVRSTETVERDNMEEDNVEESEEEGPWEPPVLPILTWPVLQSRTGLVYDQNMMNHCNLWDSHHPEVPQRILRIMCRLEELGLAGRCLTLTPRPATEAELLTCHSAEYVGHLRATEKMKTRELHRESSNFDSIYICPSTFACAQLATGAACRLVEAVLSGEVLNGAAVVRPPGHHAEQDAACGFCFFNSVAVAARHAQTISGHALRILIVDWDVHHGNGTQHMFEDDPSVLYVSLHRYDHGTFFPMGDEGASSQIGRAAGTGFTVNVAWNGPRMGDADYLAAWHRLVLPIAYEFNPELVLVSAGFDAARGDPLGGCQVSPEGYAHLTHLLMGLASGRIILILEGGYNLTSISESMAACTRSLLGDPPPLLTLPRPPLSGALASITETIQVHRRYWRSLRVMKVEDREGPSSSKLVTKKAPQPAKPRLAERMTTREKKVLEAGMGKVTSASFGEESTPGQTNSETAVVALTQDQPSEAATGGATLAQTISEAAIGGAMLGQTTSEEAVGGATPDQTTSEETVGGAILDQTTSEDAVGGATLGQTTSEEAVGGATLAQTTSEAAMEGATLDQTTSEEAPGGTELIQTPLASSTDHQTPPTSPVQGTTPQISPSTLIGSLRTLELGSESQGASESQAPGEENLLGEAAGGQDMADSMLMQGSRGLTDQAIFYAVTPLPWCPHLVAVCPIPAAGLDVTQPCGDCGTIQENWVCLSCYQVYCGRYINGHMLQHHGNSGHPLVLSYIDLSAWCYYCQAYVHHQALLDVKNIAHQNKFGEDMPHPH
Outline: (§1)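 Recombinant human HDAC1 or HDAC6 incubated 90 min at 37 °C with 10.5 μM ZMAL (Z-(Ac)Lys-AMC) and increasing inhibitor concentrations, using a homogeneous fluorescence assay. Fluorescence read at Ex 390/Em 460 nm.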

Histone deacetylase 8 = biological target: T2, Histone deacetylase 8 (Homo sapiens, UniProt Q9BY41); assay: Inhibition of human recombinant HDAC8 using H2N-Arg-His-Lys(Ac)-Lys(Ac)-AMC as substrate after 90 mins by fluorescence based micro plate assay
T2 sequence (Q9BY41 whole entry): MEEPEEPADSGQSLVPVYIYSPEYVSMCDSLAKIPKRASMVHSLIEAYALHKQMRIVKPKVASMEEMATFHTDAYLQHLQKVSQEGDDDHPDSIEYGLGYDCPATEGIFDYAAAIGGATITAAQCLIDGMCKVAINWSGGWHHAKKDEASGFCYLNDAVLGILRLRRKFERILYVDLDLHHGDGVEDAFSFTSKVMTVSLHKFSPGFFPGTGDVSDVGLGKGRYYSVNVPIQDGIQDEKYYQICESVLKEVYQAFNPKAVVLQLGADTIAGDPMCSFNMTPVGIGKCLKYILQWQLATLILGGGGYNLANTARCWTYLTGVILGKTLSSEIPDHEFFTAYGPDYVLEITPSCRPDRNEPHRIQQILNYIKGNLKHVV

HL-60 [8] = assay: Antiproliferative activity against human HL60 assessed as reduction in cell growth at 4 uM by CellTiter-non radioactive cell proliferation assay; assay type: functional
Outline: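 HL60 cells plated at 5000 per well and given inhibitor or DMSO vehicle immediately. Compounds diluted from 200x DMSO stocks; three replicates per concentration. Growth read by CellTiter 96 Aqueous (MTS) assay. GI50 is the concentration cutting metabolically active cells by 50% versus DMSO control, taken from absorbance against log concentration.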

[9] = biological target: T1, Protein deacetylase HDAC6 (Homo sapiens); assay: Inhibition of recombinant human HDAC6 at 1 uM using Z-(Ac)Lys-AMC as substrate after 90 mins by fluorescence based micro plate assay; outline: as §1
Histone deacetylase 1 [10] = biological target: T3, Histone deacetylase 1 (Homo sapiens, UniProt Q13547); assay: Inhibition of recombinant human HDAC1 at 10 uM using Z-(Ac)Lys-AMC as substrate after 90 mins by fluorescence based micro plate assay; outline: as §1
T3 sequence (Q13547 whole entry): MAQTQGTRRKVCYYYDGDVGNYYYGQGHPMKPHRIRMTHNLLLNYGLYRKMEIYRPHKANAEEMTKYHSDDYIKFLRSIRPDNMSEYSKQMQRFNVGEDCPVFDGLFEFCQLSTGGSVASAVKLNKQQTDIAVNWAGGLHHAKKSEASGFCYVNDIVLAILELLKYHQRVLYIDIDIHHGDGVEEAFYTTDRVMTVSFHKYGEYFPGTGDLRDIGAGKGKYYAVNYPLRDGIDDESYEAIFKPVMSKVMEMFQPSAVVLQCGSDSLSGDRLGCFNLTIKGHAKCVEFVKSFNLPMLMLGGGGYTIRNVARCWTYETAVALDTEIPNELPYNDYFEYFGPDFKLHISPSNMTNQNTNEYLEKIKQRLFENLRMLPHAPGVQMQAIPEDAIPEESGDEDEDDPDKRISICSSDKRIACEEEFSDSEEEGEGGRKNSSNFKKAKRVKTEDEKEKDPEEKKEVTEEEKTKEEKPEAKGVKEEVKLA

Histone deacetylase 1 [11] = biological target: T3, Histone deacetylase 1; assay: Inhibition of recombinant human HDAC1 at 1 uM using Z-(Ac)Lys-AMC as substrate after 90 mins by fluorescence based micro plate assay; outline: as §1
Peregrin = biological target: T4, Peregrin (Homo sapiens, UniProt P55201); assay: Binding affinity to BRPF1 (unknown origin) by Isothermal titration calorimetry; conditions: read-out: Kd
T4 sequence (P55201 whole entry): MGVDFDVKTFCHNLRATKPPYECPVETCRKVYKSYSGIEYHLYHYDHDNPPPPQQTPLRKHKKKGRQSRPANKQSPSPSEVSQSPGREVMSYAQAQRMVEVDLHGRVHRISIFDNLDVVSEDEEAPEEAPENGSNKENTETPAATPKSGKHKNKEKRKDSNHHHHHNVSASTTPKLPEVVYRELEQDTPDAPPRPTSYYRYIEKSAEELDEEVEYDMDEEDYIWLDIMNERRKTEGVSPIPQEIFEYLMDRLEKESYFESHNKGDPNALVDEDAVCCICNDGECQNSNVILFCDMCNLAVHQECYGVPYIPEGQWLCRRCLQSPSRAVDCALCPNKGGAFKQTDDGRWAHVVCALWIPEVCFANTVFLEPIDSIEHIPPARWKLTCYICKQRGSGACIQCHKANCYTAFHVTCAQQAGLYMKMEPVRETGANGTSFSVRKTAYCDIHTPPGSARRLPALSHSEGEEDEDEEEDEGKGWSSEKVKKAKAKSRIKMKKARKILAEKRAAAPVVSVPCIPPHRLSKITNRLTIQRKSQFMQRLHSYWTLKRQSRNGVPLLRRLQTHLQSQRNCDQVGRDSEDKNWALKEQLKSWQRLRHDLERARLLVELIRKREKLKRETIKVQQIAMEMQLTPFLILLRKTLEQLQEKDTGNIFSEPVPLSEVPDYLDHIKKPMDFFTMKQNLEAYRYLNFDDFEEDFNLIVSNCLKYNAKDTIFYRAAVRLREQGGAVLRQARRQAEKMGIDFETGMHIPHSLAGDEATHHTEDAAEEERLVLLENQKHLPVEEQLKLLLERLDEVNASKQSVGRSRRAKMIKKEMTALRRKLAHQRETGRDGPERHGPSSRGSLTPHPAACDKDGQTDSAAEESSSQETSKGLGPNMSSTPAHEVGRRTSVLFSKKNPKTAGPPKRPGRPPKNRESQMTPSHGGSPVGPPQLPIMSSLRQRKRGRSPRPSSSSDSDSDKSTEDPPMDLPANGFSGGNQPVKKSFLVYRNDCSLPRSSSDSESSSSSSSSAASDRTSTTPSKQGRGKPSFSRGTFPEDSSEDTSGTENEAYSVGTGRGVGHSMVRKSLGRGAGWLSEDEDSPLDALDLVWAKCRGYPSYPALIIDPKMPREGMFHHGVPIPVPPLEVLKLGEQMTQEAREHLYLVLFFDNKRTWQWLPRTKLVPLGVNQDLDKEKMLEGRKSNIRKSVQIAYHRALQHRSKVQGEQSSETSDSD
Outline: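 Isothermal titration calorimetry with recombinant BRPF1 (200–400 μM) in the injection syringe titrated into ligand (20–40 μM) in the sample cell. Kd was fitted from the titrations and reported with its P99 interval.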

[12] = biological target: T5, Protein deacetylase HDAC6 (Homo sapiens, UniProt Q9UBN7); assay: Inhibition of recombinant human HDAC6 using Z-(Ac)Lys-AMC as substrate after 90 mins by fluorescence based micro plate assay; outline: as §1
T5 sequence (Q9UBN7 whole entry): T1 sequence (whole entry)

Histone deacetylase 1 [13] = biological target: T3, Histone deacetylase 1; assay: Inhibition of recombinant human HDAC1 using Z-(Ac)Lys-AMC as substrate after 90 mins by fluorescence based micro plate assay; outline: as §1
THP-1 [14] = assay: Antiproliferative activity against human THP-1 assessed as reduction in cell growth at 4 uM by CellTiter-non radioactive cell proliferation assay; assay type: functional

Compound | inhibition [7] [%] | IC50 (Histone deacetylase 8) [nM] | inhibition [9] [%] | inhibition (Histone deacetylase 1 [10]) [%] | inhibition (Histone deacetylase 1 [11]) [%] | Kd (Peregrin) [nM] | IC50 [12] [nM] | IC50 (Histone deacetylase 1 [13]) [nM] | inhibition at 100 µM (HL-60 [1]) [%] | inhibition at 20 µM (THP-1 [2]) [%] | inhibition at 1 µM (THP-1 [3]) [%] | inhibition at 1 µM (HL-60 [4]) [%] | inhibition at 20 µM (HL-60 [5]) [%] | inhibition at 100 µM (THP-1 [6]) [%] | inhibition at 4 µM (HL-60 [8]) [%] | inhibition at 4 µM (THP-1 [14]) [%]
COC(=O)c1ccc(S(=O)(=O)Nc2ccc3c(c2)cc(C)c(=O)n3C)cc1 | – | – | – | – | – | – | – | – | 68 | 85 | 0 | 5 | 22 | 95 | – | –
Cc1cc2cc(NS(=O)(=O)Cc3ccc(C(=O)NOCc4ccc(O)cc4)cc3)ccc2n(C)c1=O | – | – | – | – | – | – | – | – | – | 1 | 0 | – | – | 91 | – | –
COC(=O)c1ccc(CS(=O)(=O)Nc2ccc3c(c2)cc(C)c(=O)n3C)cc1 | – | – | – | – | – | – | – | – | 78 | 9 | 0 | 15 | 14 | 93 | – | –
COc1ccc(C(=O)NOCc2ccc(OC(C)=O)cc2)cc1S(=O)(=O)Nc1ccc2c(c1)cc(C)c(=O)n2C | – | – | – | – | – | – | – | – | 95 | 3 | – | 0 | 0 | 27 | – | –
COc1ccc(C(=O)NO)cc1C(=O)Nc1ccc2c(c1)cc(C)c(=O)n2C | – | 65 | – | – | – | 857 | 709 | 6900 | – | – | – | – | – | – | – | –
Cc1cc2cc(NCc3cc(C(=O)NO)ccc3Cl)ccc2n(C)c1=O | 84 | 3190 | 28 | 20 | – | – | – | – | – | – | – | – | – | – | – | –
COc1ccc(C(=O)NOCc2ccccc2)cc1S(=O)(=O)Nc1ccc2c(c1)cc(C)c(=O)n2C | – | – | – | – | – | – | – | – | 13 | 20 | – | 2 | – | – | – | –
COc1ccc(C(=O)NO)cc1CNc1ccc2c(c1)cc(C)c(=O)n2C | 68 | 555 | 40 | 31 | – | – | – | – | – | – | – | – | – | – | – | –
Cc1cc2cc(NC(=O)c3cc(C(=O)NO)ccc3Cl)ccc2n(C)c1=O | – | 113 | – | – | – | – | – | – | – | – | – | – | – | – | – | –

Second part, led by results:

inhibition [7] [%] | IC50 (Histone deacetylase 8) [nM] | inhibition [9] [%] | inhibition (Histone deacetylase 1 [10]) [%] | inhibition (Histone deacetylase 1 [11]) [%] | Kd (Peregrin) [nM] | IC50 [12] [nM] | IC50 (Histone deacetylase 1 [13]) [nM] | Compound | inhibition at 100 µM (HL-60 [1]) [%] | inhibition at 20 µM (THP-1 [2]) [%] | inhibition at 1 µM (THP-1 [3]) [%] | inhibition at 1 µM (HL-60 [4]) [%] | inhibition at 20 µM (HL-60 [5]) [%] | inhibition at 100 µM (THP-1 [6]) [%] | inhibition at 4 µM (HL-60 [8]) [%] | inhibition at 4 µM (THP-1 [14]) [%]
63 | 158 | 14 | 29 | 4 | – | – | – | COc1ccc(C(=O)NO)cc1CS(=O)(=O)Nc1ccc2c(c1)cc(C)c(=O)n2C | 0 | 0 | 0 | – | 0 | 0 | 0 | –
– | 908 | – | – | – | 175 | 344 | 797 | Cc1cc2cc(NS(=O)(=O)c3ccc(C(=O)NO)cc3)ccc2n(C)c1=O | 34 | – | 0 | 3 | 6 | 78 | – | –
33 | 465 | 3 | 26 | 2 | – | – | – | Cc1cc2cc(NS(=O)(=O)Cc3cccc(C(=O)NO)c3)ccc2n(C)c1=O | 0 | 0 | 0 | – | 0 | 0 | 0 | –
46 | 231 | 15 | 29 | 11 | 1580 | – | – | COc1cc(C(=O)NO)ccc1CS(=O)(=O)Nc1ccc2c(c1)cc(C)c(=O)n2C | 0 | 0 | – | – | 0 | – | 0 | –
59 | 560 | 13 | 31 | 13 | 234 | – | – | Cc1cc2cc(NS(=O)(=O)c3cc(C(=O)NO)ccc3Cl)ccc2n(C)c1=O | 33 | 8 | – | – | 32 | 21 | 29 | 16

Reference: ChEMBL document CHEMBL4765345, “Design, synthesis, and biological evaluation of dual targeting inhibitors of histone deacetylase 6/8 and bromodomain BRPF1” (Eur J Med Chem, 2020)
